# Source: ChEMBL document CHEMBL4808178 (J Med Chem, 2021)
# Calls of active or inactive are those of the source. The calls are words filed in the database; no cut-off is given here.
# How the values were obtained:
# PC-3 = assay: Cytotoxicity against human PC3 cells assessed as reduction in cell viability incubated for 72 hrs by MTT assay; assay type: functional, cell-based; details: PC-3, 72 h
# Summary of the method: (§1)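 About 5 × 10³ cells/well, seeded overnight at 37 °C, 5% CO₂, in DMEM or RPMI-1640 with 10% FBS and antibiotics. DMSO-dissolved compounds diluted in medium, exposure 72 h.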
# HCT-116 [1] = assay: Cytotoxicity against human HCT-116 cells assessed as reduction in cell viability incubated for 72 hrs by MTT assay; assay type: functional, cell-based; details: HCT-116, 72 h; summary of the method: as §1
# MCF7 = assay: Cytotoxicity against human MCF7 cells assessed as reduction in cell viability incubated for 72 hrs by MTT assay; assay type: functional, cell-based; details: MCF7, 72 h; summary of the method: as §1
# HT-29 = assay: Cytotoxicity against human HT-29 cells assessed as reduction in cell viability incubated for 72 hrs by MTT assay; assay type: functional, cell-based; details: HT-29, 72 h
# T-24 = assay: Cytotoxicity against human T24 cells assessed as reduction in cell viability incubated for 72 hrs by MTT assay; assay type: functional, cell-based; details: T-24, 72 h; summary of the method: as §1
# L02 = assay: Cytotoxicity against human L02 cells assessed as reduction in cell viability incubated for 72 hrs by MTT assay; assay type: cell-based; details: L02, 72 h; summary of the method: as §1
# [2] = target: T1, Aldehyde dehydrogenase 1A1 (Homo sapiens) (UniProt P00352); assay: Inhibition of ALDH1A1 in human HCT116 cells at 5 uM after 24 hrs by aldefluor staining based fluorescence analysis; assay type: cell-based; details: HCT-116
# T1 sequence (whole entry): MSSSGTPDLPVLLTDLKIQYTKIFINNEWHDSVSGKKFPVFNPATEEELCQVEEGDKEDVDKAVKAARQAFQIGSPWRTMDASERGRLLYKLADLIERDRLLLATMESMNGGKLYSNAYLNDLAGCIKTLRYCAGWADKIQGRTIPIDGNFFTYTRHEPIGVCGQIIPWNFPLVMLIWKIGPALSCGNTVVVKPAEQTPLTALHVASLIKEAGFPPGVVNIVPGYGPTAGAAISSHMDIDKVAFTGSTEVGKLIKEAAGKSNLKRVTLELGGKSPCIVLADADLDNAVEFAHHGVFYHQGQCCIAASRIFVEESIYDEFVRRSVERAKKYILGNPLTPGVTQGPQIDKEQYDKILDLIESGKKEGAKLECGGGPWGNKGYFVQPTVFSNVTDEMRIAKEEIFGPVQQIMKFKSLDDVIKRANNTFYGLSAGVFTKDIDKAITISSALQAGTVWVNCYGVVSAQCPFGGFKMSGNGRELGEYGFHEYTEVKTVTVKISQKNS
# Summary of the method: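 HCT-116 cells, 2 × 10⁵/well, grown overnight at 37 °C, 5% CO₂, then treated 24 h (vehicle DMSO). Aldefluor staining read in FITC channel by FACS for proportion of ALDH⁺ cells; DEAB-pretreated cells set baseline fluorescence.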
# HCT-116 [3] = assay: Inhibition of cell stemness in human HCT116 cells assessed as inhibition of CD44+/CD133+ expression at 20 uM after 24 hrs by flow cytometry analysis; assay type: functional
# Summary of the method: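 ALDH⁺ HCT-116 subpopulation sorted by flow cytometry; 2 × 10⁵ cells/well seeded overnight at 37 °C, 5% CO₂; treated 20 μM for 24 h (vehicle DMSO); stained with PE anti-CD133 and FITC anti-CD44 30 min; CD44⁺/CD133⁺ read by flow cytometry.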
# HCT-116 [4] = assay: Inhibition of cell stemness in human HCT116 cells assessed as morphological alterations at 5 uM after 10 days by microscopic analysis; assay type: functional, cell-based; details: time 10.0 day
# Summary of the method: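 Sorted ALDH⁺ HCT-116 cells, 800/well, in serum-free DMEM with B27 (1:50), EGF 20 ng/mL, β-FGF 10 ng/mL; co-incubated with compound (5 μM) or DMSO vehicle for 10 days; sphere number, diameter and morphology scored from microscopy images; mean ± SD, n = 3.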
# HCT-116 [5] = assay: Induction of apoptosis in human HCT116 cells assessed as viable cells at 5 uM after 24 hrs by annexin V-FITC/propidium iodide staining based flow cytometry (reference value: 88.3%); assay type: functional; details: read-out: Activity
# HCT-116 [6] = assay: Induction of apoptosis in human HCT116 cells assessed as early apoptotic cells at 5 uM after 24 hrs by annexin V-FITC/propidium iodide staining based flow cytometry (reference value: 1%); assay type: functional
# HCT-116 [7] = assay: Induction of apoptosis in human HCT116 cells assessed as late apoptotic cells at 5 uM after 24 hrs by annexin V-FITC/propidium iodide staining based flow cytometry (reference value: 5.1%); assay type: functional
# HCT-116 [8] = assay: Induction of apoptosis in human HCT116 cells assessed as necrotic cells at 5 uM after 24 hrs by annexin V-FITC/propidium iodide staining based flow cytometry (reference value: 5.6%); assay type: functional
# HCT-116 [9] = assay: Induction of cell cycle arrest in human HCT116 cells assessed as accumulation at G0/G1 phase at 20 uM after 24 hrs by propidium iodide-staining based flow cytometry (reference value: 48.89%); assay type: functional
# HCT-116 [10] = assay: Induction of cell cycle arrest in human HCT116 cells assessed as accumulation at S phase at 20 uM after 24 hrs by propidium iodide-staining based flow cytometry (reference value: 36.43%); assay type: functional
# HCT-116 [11] = assay: Induction of cell cycle arrest in human HCT116 cells assessed as accumulation at G2/M phase at 20 uM after 24 hrs by propidium iodide-staining based flow cytometry (reference value: 14.67%); assay type: functional
# [12] = Tmax in Sprague-Dawley rat at 25 mg/kg, po measured up to 48 hrs by LC-MS/MS analysis; assay type: ADME, organism-based; details: in vivo
# Summary of the method: (§2)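 Overnight-fasted male SD rats (250−270 g, n = 3/group), single oral 25 mg/kg in 5% CMC-Na (reference sodium salt in phosphate buffer); plasma at 0.25–48 h (12 timepoints), stored −40 °C; LC−MS/MS with internal-standard calibration 3–3000 ng/mL; parameters fitted by model.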
# [13] = Cmax in Sprague-Dawley rat at 25 mg/kg, po measured up to 48 hrs by LC-MS/MS analysis; assay type: ADME, organism-based; parameters: route oral, dose 25 mg/kg, time <=48; details: in vivo
# Summary of the method: (§3)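 Overnight-fasted male SD rats (about 250−270 g), three per group, single oral 25 mg/kg; test compound suspended in 5% CMC-Na, control as sodium salt in phosphate buffer. Blood sampled 0.25–48 h, plasma by centrifugation, stored −40 °C, quantified by LC−MS/MS against plasma standard curve (3–3000 ng/mL) with internal standard; model-fitted PK parameters.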
# [14] = Half life in Sprague-Dawley rat at 25 mg/kg, po measured up to 48 hrs by LC-MS/MS analysis; assay type: ADME, organism-based; details: in vivo; summary of the method: as §3
# [15] = Clearance in Sprague-Dawley rat at 25 mg/kg, po measured up to 48 hrs by LC-MS/MS analysis; assay type: ADME, organism-based; details: in vivo; summary of the method: as §3
# [16] = AUC(0 to t) in Sprague-Dawley rat at 25 mg/kg, po measured up to 48 hrs by LC-MS/MS analysis; assay type: ADME, organism-based; parameters: route oral, dose 25 mg/kg, time <=48; details: in vivo; summary of the method: as §3
# [17] = AUC(0 to infinity) in Sprague-Dawley rat at 25 mg/kg, po measured up to 48 hrs by LC-MS/MS analysis; assay type: ADME, organism-based; parameters: route oral, dose 25 mg/kg, time <=48; details: in vivo; summary of the method: as §3
# [18] = Volume of distribution in Sprague-Dawley rat at 25 mg/kg, po measured up to 48 hrs by LC-MS/MS analysis; assay type: ADME, organism-based; details: in vivo; summary of the method: as §2
# [19] = MRT(0 to t) in Sprague-Dawley rat at 25 mg/kg, po measured up to 48 hrs by LC-MS/MS analysis; assay type: ADME, organism-based; details: in vivo; summary of the method: as §2
# [20] = MRT(0 to infinity) in Sprague-Dawley rat at 25 mg/kg, po measured up to 48 hrs by LC-MS/MS analysis; assay type: ADME, organism-based; details: in vivo; summary of the method: as §2
# HCT-116 [21] = assay: Antitumor activity against human HCT116 cells xenografted in BALB/c athymic nude mouse assessed as tumor growth inhibition at 60 mg/kg, po administered twice daily for 4 weeks and measured every 3 days; assay type: functional; details: HCT-116, po, 672 h, read-out: TGI
# Summary of the method: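 Male BALB/c athymic nude mice, 5 weeks old, 16−18 g, given 0.2 mL of 5 × 10⁷ cells/mL HCT-116 in right armpit. At about 100 mm³, randomized to groups of five; intragastric dosing twice daily for 4 weeks. Tumor volume and body weight every 3 days; tumors weighed after sacrifice; organs HE-stained.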
smiles,measurement,setting,value
O=C(O)c1ccc2c(c1)nc(Nc1cccc(Cl)c1)c1ccncc12 [SILMITASERTIB],IC50,PC-3,12.8 µM
same,IC50,HCT-116 [1],13.2 µM
same,IC50,MCF7,15.3 µM
same,IC50,HT-29,16 µM
same,IC50,T-24,12.9 µM
same,IC50,L02,23 µM
same,inhibition,[2],61%
same,inhibition at 20 µM,HCT-116 [3],58%
same,inhibition,HCT-116 [4],Active
same,viability at 5 µM,HCT-116 [5],80.7%
same,Activity,HCT-116 [6],6.8%
same,Activity,HCT-116 [7],8.3%
same,Activity,HCT-116 [8],4.2%
same,Activity,HCT-116 [9],62.48%
same,Activity,HCT-116 [10],26.31%
same,Activity,HCT-116 [11],11.21%
same,Tmax,[12],2 h
same,Cmax,[13],6790 ng/mL
same,half-life,[14],5.82 h
same,CL/F,[15],10.5 mL/min/kg
same,AUC(0-t) at 48 h,[16],38900 ng·h/mL
same,AUC(0-inf),[17],40000 ng·h/mL
same,Vd,[18],2.39 L/kg
same,MRT last at 48 h,[19],6.45 h
same,MRT inf,[20],6.52 h
same,inhibition in vivo at 60 mg/kg,HCT-116 [21],15%
